Legend:
MCF7 [1] = experiment: Cytotoxicity activity against human MCF7 cells expressing p53 mutant by MTT assay; format: functional, cell-based
Procedure, shortened: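 Human mammary carcinoma MCF-7 cells carrying a dominant-negative mutant p53 tumour suppressor gene (MCF-7 mup53). Cytotoxicity was read out by MTT assay, and the value reported is the IC50 in nM.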

MCF7 [2] = experiment: Antimitotic activity against human MCF7 cells expressing p53 mutant

CCOC(=O)/C(C)=C/[C@H](C(C)C)N(C)C(=O)[C@@H](NC(=O)[C@@H](NC)C(C)(C)c1ccccc1)C(C)(C)C
IC50 (MCF7 [1]): 7 nM | IC50 (MCF7 [2]): 1 nM

CN[C@@H](Cc1ccccc1)C(=O)N[C@H](C(=O)N(C)[C@H](/C=C(\C)C(=O)O)C(C)C)C(C)(C)C
IC50 (MCF7 [1]): 4000 nM | IC50 (MCF7 [2]): 5000 nM

CN[C@H](C(=O)N[C@H](C(=O)N[C@H](/C=C(\C)C(=O)O)C(C)C)C(C)(C)C)C(C)(C)c1ccccc1
IC50 (MCF7 [1]): 15 nM | IC50 (MCF7 [2]): 20 nM

CN[C@H](C(=O)N[C@H](C(=O)N(C)[C@H](/C=C(\C)C(=O)O)C(C)C)C(C)(C)C)C(C)(C)C
IC50 (MCF7 [1]): 6 nM | IC50 (MCF7 [2]): 6 nM

CN[C@H](C(=O)N[C@H](C(=O)N[C@H](/C=C(\C)C(=O)O)C(C)C)C(C)(C)C)C(C)(C)c1cn(C)c2ccccc12
IC50 (MCF7 [1]): 0.25 nM | IC50 (MCF7 [2]): 0.15 nM

CN[C@H](C(=O)N[C@H](C(=O)N(C)[C@H](C)/C=C(\C)C(=O)O)C(C)(C)C)C(C)(C)c1cn(C)c2ccccc12
IC50 (MCF7 [1]): 40 nM | IC50 (MCF7 [2]): 200 nM

CN[C@H](C(=O)N[C@H](C(=O)N(C)[C@H](/C=C(\C)C(=O)OC)C(C)C)C(C)(C)C)C(C)(C)c1ccccc1
IC50 (MCF7 [1]): 3 nM | IC50 (MCF7 [2]): 2 nM

CN[C@H](C(=O)N[C@H](C(=O)N(C)[C@H](/C=C(\C)C(=O)O)C(C)C)C(C)(C)C)C(C)C
IC50 (MCF7 [1]): 150 nM | IC50 (MCF7 [2]): 120 nM

CN[C@H](C(=O)N[C@H](C(=O)N[C@H](/C=C(\C)C(=O)O)C(C)C)C(C)(C)C)C(C)(C)C
IC50 (MCF7 [1]): 1600 nM | IC50 (MCF7 [2]): > 10000 nM

CN[C@@H](C(=O)N[C@H](C(=O)N(C)[C@H](/C=C(\C)C(=O)O)C(C)C)C(C)(C)C)C(C)(C)c1ccccc1
IC50 (MCF7 [1]): 25 nM | IC50 (MCF7 [2]): 10 nM

CN[C@H](C(=O)N[C@H](C(=O)N(C)C/C=C(\C)C(=O)O)C(C)(C)C)C(C)(C)c1cn(C)c2ccccc12
IC50 (MCF7 [1]): > 10000 nM | IC50 (MCF7 [2]): > 10000 nM

CN[C@H](C(=O)N[C@H](C(=O)N(C)[C@H](CC(C)C(=O)O)C(C)C)C(C)(C)C)C(C)(C)c1cn(C)c2ccccc12 (stereo not given in full)
IC50 (MCF7 [2]): 2.5 nM

CN[C@H](C(=O)N[C@H](C(=O)N(C)CCCC(=O)O)C(C)(C)C)C(C)(C)c1cn(C)c2ccccc12
IC50 (MCF7 [1]): > 1000 nM | IC50 (MCF7 [2]): > 1000 nM

C/C(=C\[C@H](C(C)C)N(C)C(=O)[C@@H](NC(=O)[C@@H](N)Cc1c[nH]c2ccccc12)C(C)(C)C)C(=O)O
IC50 (MCF7 [1]): 40 nM | IC50 (MCF7 [2]): 20 nM

CN[C@H](C(=O)N[C@H](C(=O)N(C)[C@H](/C=C(\C)C(=O)O)C(C)C)C(C)C)C(C)(C)c1cn(C)c2ccccc12
IC50 (MCF7 [1]): 0.8 nM | IC50 (MCF7 [2]): 0.5 nM

CC[C@H](NC(=O)[C@@H](NC)C(C)(C)c1cn(C)c2ccccc12)C(=O)N(C)[C@H](/C=C(\C)C(=O)O)C(C)C
IC50 (MCF7 [1]): 0.8 nM | IC50 (MCF7 [2]): 0.5 nM

C/C(=C\[C@H](C(C)C)N(C)C(=O)[C@@H](NC(=O)[C@@H](N)C(C)(C)c1cn(C)c2ccccc12)C(C)(C)C)C(=O)O
IC50 (MCF7 [1]): 50 nM | IC50 (MCF7 [2]): 30 nM

CN[C@@H](Cc1cn(C)c2ccccc12)C(=O)N[C@H](C(=O)N(C)C/C=C(\C)C(=O)O)C(C)(C)C
IC50 (MCF7 [1]): > 10000 nM | IC50 (MCF7 [2]): > 10000 nM

C/C(=C\[C@H](C(C)C)N(C)C(=O)[C@@H](NC(=O)C(C)(C)C)C(C)(C)C)C(=O)O
IC50 (MCF7 [1]): > 10000 nM | IC50 (MCF7 [2]): > 10000 nM

CN[C@H](C(=O)N[C@H](C(=O)N(C)[C@@H](/C=C(\C)C(=O)O)C(C)C)C(C)(C)C)C(C)(C)c1cn(C)c2ccccc12
IC50 (MCF7 [1]): 30 nM | IC50 (MCF7 [2]): 10 nM

CN[C@H](C(=O)N[C@H](C(=O)N(C)[C@@H](C)/C=C(\C)C(=O)O)C(C)(C)C)C(C)(C)c1cn(C)c2ccccc12
IC50 (MCF7 [1]): 4 nM | IC50 (MCF7 [2]): 4 nM

CN[C@@H](Cc1cn(C)c2ccccc12)C(=O)N[C@H](C(=O)N(C)[C@H](/C=C(\C)C(=O)O)C(C)C)C(C)(C)C
IC50 (MCF7 [1]): 60 nM | IC50 (MCF7 [2]): 300 nM

CC(=O)N(C)[C@H](C(=O)N[C@H](C(=O)N(C)[C@H](/C=C(\C)C(=O)O)C(C)C)C(C)(C)C)C(C)(C)c1cn(C)c2ccccc12
IC50 (MCF7 [1]): 300 nM | IC50 (MCF7 [2]): 300 nM

CN[C@@H](Cc1cn(C)c2ccccc12)C(=O)N[C@H](C(=O)N(C)C(C)/C=C(\C)C(=O)O)C(C)(C)C (stereo not given in full)
IC50 (MCF7 [1]): 2500 nM | IC50 (MCF7 [2]): 1100 nM

C/C(=C\[C@H](C(C)C)N(C)C(=O)[C@@H](NC(=O)[C@H](C(C)(C)c1cn(C)c2ccccc12)[N+](C)(C)C)C(C)(C)C)C(=O)O
IC50 (MCF7 [1]): > 1000 nM | IC50 (MCF7 [2]): > 1000 nM

CN[C@H](C(=O)N[C@H](C(=O)N(C)[C@H](/C=C(\C)C(=O)N[C@@H](CCCNC(=N)N)C(=O)O)C(C)C)C(C)(C)C)C(C)(C)c1cn(C)c2ccccc12 [CRIAMIDES A]
IC50 (MCF7 [1]): 1000 nM

CN[C@H](C(=O)N[C@H](C(=O)N(C)[C@H](/C=C(\C)C(=O)OC)C(C)C)C(C)(C)C)C(C)(C)c1cn(C)c2ccccc12 [HEMIASTERLIN METHYL ESTER]
IC50 (MCF7 [1]): 0.5 nM | IC50 (MCF7 [2]): 0.5 nM

CN[C@H](C(=O)N[C@H](C(=O)N(C)[C@H](/C=C(\C)C(=O)O)C(C)C)C(C)(C)C)C(C)(C)c1c[nH]c2ccccc12 [HEMIASTERLINS A]
IC50 (MCF7 [1]): 2 nM | IC50 (MCF7 [2]): 2 nM

CN[C@H](C(=O)N[C@H](C(=O)N(C)[C@H](/C=C(\C)C(=O)O)C(C)C)C(C)C)C(C)(C)c1c[nH]c2ccccc12 [HEMIASTERLINS B]
IC50 (MCF7 [1]): 7 nM | IC50 (MCF7 [2]): 200 nM

CN[C@H](C(=O)N[C@H](C(=O)N(C)[C@H](/C=C(\C)C(=O)O)C(C)C)C(C)(C)C)C(C)(C)c1cn(C)c2ccccc12 [HEMIASTERLIN]
IC50 (MCF7 [1]): 0.3 nM | IC50 (MCF7 [2]): 0.3 nM

CN[C@H](C(=O)N[C@H](C(=O)N(C)[C@H](/C=C(\C)C(=O)O)C(C)C)C(C)(C)C)C(C)(C)c1ccccc1 [TALTOBULIN]
IC50 (MCF7 [1]): 0.08 nM | IC50 (MCF7 [2]): 0.09 nM
